≈ marks a conversion by molar mass, not a printed value. A value given as a limit tells only on which side of the number the result lay.

As a reminder, the IC50 is the concentration that gives 50% inhibition. By solubility is commonly meant the concentration that dissolves in the medium under given conditions. The Papp A→B is how fast a substance crosses the layer from the apical side. By Papp B→A is commonly meant how fast a substance crosses the layer from the basolateral side. A word on the efflux ratio: it is a quotient of directional permeabilities that is used to spot active efflux.

The target in data set [1] is Voltage-dependent T-type calcium channel subunit alpha-1H (Homo sapiens, UniProt O95180). The data set can be described thus: Inhibition of recombinant T-type calcium channel Cav3.2 (unknown origin) expressed in HEK293 cells assessed as inhibition of CaCl2-induced calcium influx preincubated for 3 mins prior CaCl2 addition by Fluo-4-AM dye-based FLIPR assay. In kind it is cell-based. The gist of the method: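 HEK293 cells stably expressing Cav3.2, plated overnight at 37°C, loaded 1 h at 37°C with 3 µM Fluo-4-AM in HBSS/Hepes pH 7.4, then washed. Compound in TEAC buffer (100 mM tetraethylammonium chloride, pH 7.2), 3-fold series from 10 µM to 0.05 nM, 3 min before CaCl2 to a final 10 mM. IC50 fitted sigmoidally to the fluorescence AUC against vehicle signal; mean of at least two independent experiments.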
Chain of Voltage-dependent T-type calcium channel subunit alpha-1H (O95180 whole entry): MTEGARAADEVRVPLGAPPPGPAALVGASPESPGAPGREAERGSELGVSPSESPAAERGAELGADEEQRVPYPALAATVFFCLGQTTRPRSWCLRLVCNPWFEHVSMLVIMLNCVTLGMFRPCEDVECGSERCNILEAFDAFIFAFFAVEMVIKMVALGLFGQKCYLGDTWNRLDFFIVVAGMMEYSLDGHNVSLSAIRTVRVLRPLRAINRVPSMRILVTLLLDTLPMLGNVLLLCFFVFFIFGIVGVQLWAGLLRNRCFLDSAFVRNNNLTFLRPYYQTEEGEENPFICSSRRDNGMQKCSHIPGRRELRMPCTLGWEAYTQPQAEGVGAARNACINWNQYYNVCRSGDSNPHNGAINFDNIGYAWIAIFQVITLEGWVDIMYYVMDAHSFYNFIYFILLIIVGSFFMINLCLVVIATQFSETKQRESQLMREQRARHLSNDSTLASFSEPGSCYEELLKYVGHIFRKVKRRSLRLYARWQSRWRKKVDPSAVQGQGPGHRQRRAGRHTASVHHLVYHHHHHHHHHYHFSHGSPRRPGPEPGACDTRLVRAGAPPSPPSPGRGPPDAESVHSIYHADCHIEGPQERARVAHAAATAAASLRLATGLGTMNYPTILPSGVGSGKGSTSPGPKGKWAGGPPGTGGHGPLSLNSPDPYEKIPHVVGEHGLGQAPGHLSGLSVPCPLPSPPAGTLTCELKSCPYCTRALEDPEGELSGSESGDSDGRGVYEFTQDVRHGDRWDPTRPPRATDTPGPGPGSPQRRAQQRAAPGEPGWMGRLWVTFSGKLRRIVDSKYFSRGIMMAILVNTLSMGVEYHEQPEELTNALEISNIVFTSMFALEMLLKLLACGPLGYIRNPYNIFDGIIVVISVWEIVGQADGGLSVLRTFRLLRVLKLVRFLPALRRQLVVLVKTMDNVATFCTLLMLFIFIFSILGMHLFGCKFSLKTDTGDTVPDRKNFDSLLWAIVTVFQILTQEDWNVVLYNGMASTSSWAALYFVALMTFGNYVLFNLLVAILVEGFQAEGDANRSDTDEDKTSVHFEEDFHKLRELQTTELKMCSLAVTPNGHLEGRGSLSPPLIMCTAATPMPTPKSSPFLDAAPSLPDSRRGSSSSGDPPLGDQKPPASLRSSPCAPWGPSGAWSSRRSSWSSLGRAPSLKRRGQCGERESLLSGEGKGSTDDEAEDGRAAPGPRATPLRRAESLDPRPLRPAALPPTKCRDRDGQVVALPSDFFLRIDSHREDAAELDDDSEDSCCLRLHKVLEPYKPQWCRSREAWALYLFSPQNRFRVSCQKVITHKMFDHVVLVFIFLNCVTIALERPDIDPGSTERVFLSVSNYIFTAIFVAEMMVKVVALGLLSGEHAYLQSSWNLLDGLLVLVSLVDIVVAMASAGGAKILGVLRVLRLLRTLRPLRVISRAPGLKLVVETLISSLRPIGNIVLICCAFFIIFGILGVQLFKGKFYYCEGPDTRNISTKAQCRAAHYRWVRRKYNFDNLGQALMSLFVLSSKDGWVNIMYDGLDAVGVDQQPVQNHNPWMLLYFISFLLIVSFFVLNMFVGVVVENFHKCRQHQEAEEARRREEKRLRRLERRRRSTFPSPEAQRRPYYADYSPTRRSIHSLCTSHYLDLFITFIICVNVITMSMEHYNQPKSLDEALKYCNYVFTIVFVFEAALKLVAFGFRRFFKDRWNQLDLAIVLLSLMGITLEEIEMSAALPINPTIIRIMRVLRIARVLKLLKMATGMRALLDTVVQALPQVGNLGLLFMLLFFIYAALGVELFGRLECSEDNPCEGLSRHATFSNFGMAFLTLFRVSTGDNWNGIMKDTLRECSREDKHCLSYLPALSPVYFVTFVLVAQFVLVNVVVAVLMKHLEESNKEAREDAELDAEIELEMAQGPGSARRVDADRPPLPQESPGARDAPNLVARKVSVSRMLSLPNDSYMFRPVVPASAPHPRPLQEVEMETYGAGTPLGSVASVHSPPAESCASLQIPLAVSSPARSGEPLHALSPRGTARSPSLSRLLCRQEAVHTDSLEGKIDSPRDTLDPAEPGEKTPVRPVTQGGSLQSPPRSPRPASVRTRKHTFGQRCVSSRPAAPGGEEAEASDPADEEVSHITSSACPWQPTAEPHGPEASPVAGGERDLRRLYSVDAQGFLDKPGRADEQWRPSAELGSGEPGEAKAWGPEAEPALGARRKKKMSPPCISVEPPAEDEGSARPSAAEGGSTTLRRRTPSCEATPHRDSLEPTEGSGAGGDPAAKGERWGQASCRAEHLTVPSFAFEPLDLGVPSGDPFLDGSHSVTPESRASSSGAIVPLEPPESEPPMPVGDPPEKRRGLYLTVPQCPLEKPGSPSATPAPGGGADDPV

For data set [2], the target named is Voltage-dependent L-type calcium channel subunit alpha-1C (Homo sapiens, UniProt Q13936). The data set is described as follows: Inhibition of recombinant […] calcium channel Cav1.2 (unknown origin) expressed in HEK293 cells assessed as inhibition of Kcl-induced calcium influx preincubated for 3 mins prior CaCl2 addition by Fluo-4-AM dye-based FLIPR assay. In kind it is cell-based. The method, boiled down: (§1)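 HEK293 cells stably expressing the channel, seeded overnight and loaded 1 h at 37°C with 3 µM Fluo-4-AM. Compounds given as a 3-fold dilution series from 10 µM to 0.05 nM and incubated 3 min. For T-type channels, dilutions in TEAC buffer and stimulation with 10 mM final CaCl2. For Cav1.2, dilutions in assay buffer and stimulation with 20 mM final KCl. IC50 from area under the fluorescence trace against vehicle; mean of at least two experiments.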
Chain of Voltage-dependent L-type calcium channel subunit alpha-1C (Q13936 whole entry): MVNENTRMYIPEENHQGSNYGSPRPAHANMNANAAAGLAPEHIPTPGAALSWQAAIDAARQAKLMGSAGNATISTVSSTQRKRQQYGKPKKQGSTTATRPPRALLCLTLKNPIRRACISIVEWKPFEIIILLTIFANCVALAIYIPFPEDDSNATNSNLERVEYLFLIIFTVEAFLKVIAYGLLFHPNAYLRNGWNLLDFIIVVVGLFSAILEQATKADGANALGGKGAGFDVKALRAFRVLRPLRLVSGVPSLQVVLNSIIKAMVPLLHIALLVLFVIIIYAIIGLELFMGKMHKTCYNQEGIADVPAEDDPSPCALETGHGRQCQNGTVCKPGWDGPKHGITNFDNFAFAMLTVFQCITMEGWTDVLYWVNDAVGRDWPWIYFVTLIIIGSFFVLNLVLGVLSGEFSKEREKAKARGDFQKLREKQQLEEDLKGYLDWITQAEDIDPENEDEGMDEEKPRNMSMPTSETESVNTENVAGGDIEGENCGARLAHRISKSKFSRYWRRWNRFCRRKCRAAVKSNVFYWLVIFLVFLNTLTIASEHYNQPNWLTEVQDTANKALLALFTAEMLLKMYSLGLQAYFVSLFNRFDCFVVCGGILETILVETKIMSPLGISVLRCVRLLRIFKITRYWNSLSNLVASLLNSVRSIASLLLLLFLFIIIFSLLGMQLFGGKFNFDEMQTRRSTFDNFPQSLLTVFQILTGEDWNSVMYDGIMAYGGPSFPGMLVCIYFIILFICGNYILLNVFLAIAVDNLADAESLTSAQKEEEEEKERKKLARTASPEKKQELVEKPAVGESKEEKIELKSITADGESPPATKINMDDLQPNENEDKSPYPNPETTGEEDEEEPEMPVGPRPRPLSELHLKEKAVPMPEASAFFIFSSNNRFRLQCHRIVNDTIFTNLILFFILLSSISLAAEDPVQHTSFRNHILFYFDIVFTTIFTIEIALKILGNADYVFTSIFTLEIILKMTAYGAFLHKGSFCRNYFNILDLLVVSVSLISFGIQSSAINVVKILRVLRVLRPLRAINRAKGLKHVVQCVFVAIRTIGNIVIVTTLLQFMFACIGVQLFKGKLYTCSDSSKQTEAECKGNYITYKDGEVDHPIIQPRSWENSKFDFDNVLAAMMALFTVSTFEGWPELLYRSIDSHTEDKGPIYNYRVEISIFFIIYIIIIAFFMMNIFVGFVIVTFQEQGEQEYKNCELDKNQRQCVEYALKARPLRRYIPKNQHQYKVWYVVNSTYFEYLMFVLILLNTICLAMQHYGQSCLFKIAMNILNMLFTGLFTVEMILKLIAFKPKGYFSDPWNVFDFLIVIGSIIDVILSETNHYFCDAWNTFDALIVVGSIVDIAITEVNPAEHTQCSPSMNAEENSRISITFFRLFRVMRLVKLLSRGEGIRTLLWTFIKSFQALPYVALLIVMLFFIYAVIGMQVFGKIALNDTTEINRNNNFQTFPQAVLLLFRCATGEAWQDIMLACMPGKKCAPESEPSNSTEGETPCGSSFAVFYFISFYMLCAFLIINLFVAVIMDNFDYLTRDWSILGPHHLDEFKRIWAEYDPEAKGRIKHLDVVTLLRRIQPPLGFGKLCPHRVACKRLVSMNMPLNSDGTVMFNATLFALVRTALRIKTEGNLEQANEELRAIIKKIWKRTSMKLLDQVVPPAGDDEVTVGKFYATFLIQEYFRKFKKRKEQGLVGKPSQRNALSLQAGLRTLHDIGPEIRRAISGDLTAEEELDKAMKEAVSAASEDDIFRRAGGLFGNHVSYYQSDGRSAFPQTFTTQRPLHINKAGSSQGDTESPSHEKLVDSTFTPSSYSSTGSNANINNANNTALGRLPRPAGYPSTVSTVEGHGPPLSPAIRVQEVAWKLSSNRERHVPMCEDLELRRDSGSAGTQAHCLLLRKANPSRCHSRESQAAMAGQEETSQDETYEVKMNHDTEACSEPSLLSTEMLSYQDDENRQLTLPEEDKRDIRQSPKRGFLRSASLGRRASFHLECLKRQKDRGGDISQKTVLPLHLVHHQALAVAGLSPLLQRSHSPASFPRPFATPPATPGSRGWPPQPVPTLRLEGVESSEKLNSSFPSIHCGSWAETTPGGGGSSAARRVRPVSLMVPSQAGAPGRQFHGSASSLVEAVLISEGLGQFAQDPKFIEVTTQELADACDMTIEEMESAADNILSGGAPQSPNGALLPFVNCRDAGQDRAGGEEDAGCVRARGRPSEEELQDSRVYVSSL

Data set [3] can be described thus: Aqueous solubility of the compound at pH 4 by UV-HPLC method. In kind it is physicochemical. The method, boiled down: (§2)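 Compound dispensed from a 10 mM DMSO stock and the solvent evaporated. Residue stirred 24 h at room temperature in buffer: citrate (55 mM) pH 4.0 or phosphate (67 mM) pH 7.0. Mixture filtered by centrifugation. Filtrate concentration measured by HPLC-UV against calibration solutions.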

Data set [4] in a line: Aqueous solubility of the compound at pH 7 by UV-HPLC method. The format is physicochemical. The gist of the method:
as §2

Data set [5] deals with MDR1. The data set can be described thus: Apparent permeability across apical to basolateral side in MDCK cells expressing MDR1 (unknown origin) at 1 uM. The note with it: dog. The format is ADME, cell-based, Canis lupus familiaris. The method, boiled down:
(§3)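 MDR1-transfected MDCK cell monolayers. Compound tested at 1 µM. Apparent permeability measured in both directions, apical to basolateral and basolateral to apical. Efflux ratio taken from the two directional permeabilities.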

In data set [6] the test system is MDR1. The data set can be described thus: Apparent permeability across basolateral to apical side in MDCK cells expressing MDR1 (unknown origin) at 1 uM. The format is ADME, cell-based, Canis lupus familiaris. The note with it: dog. The gist of the method:
as §3

The test system of data set [7] is MDR1. The data set can be described thus: Efflux ratio of permeability in MDCK cells expressing MDR1 (unknown origin). In kind it is ADME, cell-based, Canis lupus familiaris. The following applies: dog. The gist of the method:
as §3

In data set [8] the target is Voltage-gated inwardly rectifying potassium channel KCNH2 (Homo sapiens, UniProt Q12809). The data set can be described thus: Inhibition of human ERG expressed in CHO cells assessed as potassium tail current measured at -40 mV holding potential after 3 mins by QPatch clamp assay. The format is cell-based. The method, boiled down:
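CHO cells stably expressing hERG, automated QPatch recording. 500-ms depolarization to +20 mV from a holding potential of -80 mV. K+ tail current measured at -40 mV. Effect read 3 min after application.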

Data set [9] has as its target Voltage-dependent T-type calcium channel subunit alpha-1I (Homo sapiens, UniProt Q9P0X4). The data set can be described thus: Inhibition of T-type calcium channel Cav3.3 (unknown origin) expressed in HEK293 cells assessed as calcium influx by Fluo-4-AM dye-based FLIPR assay. In kind it is cell-based. The method, boiled down: as §1
The target in data set [10] is Voltage-dependent T-type calcium channel subunit alpha-1G (Homo sapiens, UniProt O43497). The data set is described as follows: Inhibition of T-type calcium channel Cav3.1 (unknown origin) expressed in HEK293 cells assessed as calcium influx by Fluo-4-AM dye-based FLIPR assay. In kind it is cell-based. The method, boiled down:
as §1

Consider `O=C(Nc1ccc(F)cc1)N1N=C(c2ccncc2)C[C@H]1c1ccc(F)cc1`, for which the IC50 in [1] was found to be 0.021 µM; in data set [2], 5.4 µM.
For the molecule `CS(=O)(=O)c1ccc(C2CC(c3ccccc3)=NN2C(=O)Nc2ccc(F)cc2)cc1` (stereo not given), the IC50 in [1] is 0.04 µM; in [2], greater than 10 µM. Besides, the solubility in data set [3] and in data set [4] was less than 1 µg/mL in each case.
With `COc1ccc(C2=NN(C(=O)Nc3ccc(Cl)cc3)[C@](CCO)(c3cccnc3)C2)cc1`, the IC50 is 0.055 µM in data set [1] and 5.7 µM in data set [2]. Moreover, the solubility was determined as 27 µg/mL (≈ 59.9 µM) in data set [3] and 14 µg/mL (≈ 31 µM) in [4]. For the same molecule, the Papp A→B at 1 µM in the data set with MDR1 [5] is 5.3 ×10⁻⁶ cm/s. Moreover, in the data set on MDR1 [6], the Papp B→A at 1 µM amounted to 90 ×10⁻⁶ cm/s. The efflux ratio in the data set on MDR1 [7] stood at 17.
As for `O=C(Nc1ccc(F)cc1)N1N=C(c2ccccc2)CC1(CCO)c1ccccc1` (stereo not given), the IC50 amounted to 0.12 µM in data set [1] and 1.94 µM in data set [2].
On to `COCCOc1ccc(C2(CCO)CC(c3ccccc3)=NN2C(=O)Nc2ccc(F)cc2)cc1` (stereo not given), for which the IC50 is 0.06 µM in data set [1] and 6.3 µM in data set [2]. The solubility in data set [3] and in data set [4] was 8 µg/mL (≈ 16.8 µM) each time.
Consider `CS(=O)(=O)c1ccc(C2(CCO)CC(c3ccccc3)=NN2C(=O)Nc2ccc(F)cc2)cc1` (stereo not given), for which the IC50 was 0.42 µM in data set [1] and greater than 10 µM in data set [2]. Besides, in the data set with MDR1 [5], the Papp A→B at 1 µM came to 0.6 ×10⁻⁶ cm/s. For the same molecule, the Papp B→A at 1 µM in the data set on MDR1 [6] turned out to be 62 ×10⁻⁶ cm/s. Moreover, in the data set with MDR1 [7], the efflux ratio is 104.
Take `CC(C)NC(=O)N1N=C(c2ccc(Br)cc2)CC1c1ccc(F)cc1` (stereo not given): the IC50 came to 0.382 µM in data set [1] and 2.36 µM in data set [2].
For `COc1ccc(C2(CCO)CC(c3cccnc3)=NN2C(=O)Nc2ccc(Br)cc2)cc1` (stereo not given) the same measures were 0.14 µM and greater than 10 µM.
Take `O=C(Nc1ccc(F)cc1)N1N=C(c2ccncc2)C[C@@H]1c1ccc(F)cc1`: the IC50 in data set [1] came to 0.32 µM; in [2] it was 7.8 µM.
Regarding `Cc1ccc(C2(CCO)CC(c3ccncc3)=NN2C(=O)Nc2ccc(F)cc2)cc1` (stereo not given), the IC50 amounted to 0.33 µM in data set [1] and 8.6 µM in data set [2]. Besides, the values for the solubility in [3] and in data set [4] were 193 µg/mL (≈ 461 µM) and 35 µg/mL (≈ 83.6 µM), respectively.
For `COc1ccc(NC(=O)N2N=C(c3ccc(Br)cc3)CC2c2ccc(F)cc2)cc1` (stereo not given) the same measures were 0.447 µM, greater than 10 µM, less than 1 µg/mL and less than 1 µg/mL.
`O=C(Nc1ccccc1)N1N=C(c2ccc(Br)cc2)CC1c1ccc(F)cc1` (stereo not given): the IC50 is 0.068 µM in data set [1], greater than 10 µM in data set [2] and greater than 10 µM in data set [8].
Regarding `CC(C)c1ccc(CC(=O)N[C@H](C)c2ccc(OCC(F)(F)F)cn2)cc1` [SUVECALTAMIDE], the IC50 was 0.0015 µM in [9], 0.0082 µM in [1] and 0.0012 µM in data set [10].
As for `O=C(Nc1ccc(F)cc1)N1N=C(c2ccc(Br)cc2)CC1c1ccc(F)cc1` (stereo not given), the results for the IC50 in [1] and in data set [2] were 0.016 µM and greater than 10 µM, respectively. Besides, the solubility in data set [3] was less than 1 µg/mL.
On to `Cc1ccc(C2(CCN3CCN(C)CC3)CC(c3ccccc3)=NN2C(=O)Nc2ccc(F)cc2)cc1` (stereo not given), for which the IC50 turned out to be 0.69 µM in data set [1] and 3.6 µM in data set [2]. For the same molecule, the solubility is 477 µg/mL (≈ 955 µM) in data set [3] and 158 µg/mL (≈ 316 µM) in [4].
With `O=C(NC1CCCCC1)N1N=C(c2ccc(Br)cc2)CC1c1ccc(F)cc1` (stereo not given), the figures for the IC50 in [1] and in [2] were 0.316 µM and 1.34 µM, respectively.
For `O=C(NCCc1ccccc1)N1N=C(c2ccc(Br)cc2)CC1c1ccc(F)cc1` (stereo not given) the same measures were 0.42 µM and 1.88 µM.
For `O=C(c1ccccc1)N1N=C(c2ccc(Br)cc2)CC1c1ccc(F)cc1` (stereo not given) the same measures were 5.39 µM and greater than 10 µM.
Take `O=C(Nc1ccc(F)cc1)N1N=C(c2ccccc2)CC1(CO)c1ccc(F)cc1` (stereo not given): the IC50 in data set [1] came to 0.07 µM; in data set [2], 2.65 µM. Besides, in data set [4], the concentration in solution (solubility) came to 2 µg/mL (≈ 4.91 µM).
As for `O=C(Nc1cccc(F)c1)N1N=C(c2ccc(Br)cc2)CC1c1ccc(F)cc1` (stereo not given), the concentration for half-maximal inhibition (IC50) in [1] is 0.046 µM; in data set [2], greater than 10 µM; in data set [8], greater than 10 µM.
Take `O=C(Nc1ccccn1)N1N=C(c2ccc(Br)cc2)CC1c1ccc(F)cc1` (stereo not given): the IC50 came out at 0.393 µM in data set [1] and 2.18 µM in data set [2].
Turning to `O=C(Nc1ccc(F)cc1)N1N=C(c2cc[n+]([O-])cc2)CC1c1ccc(F)cc1` (stereo not given), the results for the IC50 in data set [1] and in data set [2] were 0.11 µM and greater than 10 µM, respectively.
For `O=C(Nc1ccncc1)N1N=C(c2ccccc2)CC1c1ccc(F)cc1` (stereo not given) the same measures were 0.202 µM and 3.09 µM.
For `Fc1ccc(NC(=S)N2N=C(c3ccc(Br)cc3)CC2c2ccc(F)cc2)cc1` (stereo not given) the same measures were 0.281 µM and greater than 10 µM.
For `O=C(Nc1ccc(F)cc1)N1N=C(c2ccccc2)CC1c1ccc(F)cc1` (stereo not given), the IC50 in [1] was 0.025 µM; in data set [2], greater than 10 µM. Moreover, the solubility in data set [3] and in data set [4] was less than 1 µg/mL in each case.
As to `COCC1(c2ccc(C)cc2)CC(c2ccccc2)=NN1C(=O)Nc1ccc(F)cc1` (stereo not given), the IC50 in [1] was 0.35 µM; in data set [2], greater than 10 µM.
As for `CC(C)(C)NC(=O)CN1CCC(CNC(=O)c2cc(F)cc(Cl)c2)CC1` [ULIXACALTAMIDE], the IC50 is 0.086 µM in [9], 0.073 µM in data set [1] and 0.037 µM in data set [10].
As to `O=C(Nc1ccccc1F)N1N=C(c2ccc(Br)cc2)CC1c1ccc(F)cc1` (stereo not given), the IC50 in [1] and in [2] was greater than 10 µM in each case. In addition, the solubility in data set [3] and in data set [4] was less than 1 µg/mL throughout.
On to `CC1=NN(C(=O)Nc2ccc(F)cc2)C(c2ccc(F)cc2)C1` (stereo not given), for which the IC50 is 0.9 µM in data set [1] and greater than 10 µM in data set [2].
For `CN(C)CCOc1ccc(C2(CCO)CC(c3ccccc3)=NN2C(=O)Nc2ccc(F)cc2)cc1` (stereo not given) the same measures were greater than 5.3 µM and greater than 10 µM.
`COc1ccc([C@@]2(CCO)CC(c3cccnc3)=NN2C(=O)Nc2ccc(Br)cc2)cc1`: in data set [1], the IC50 was greater than 10 µM.
Take `Cc1ccc(C2(CCN(C)C)CC(c3ccccc3)=NN2C(=O)Nc2ccc(F)cc2)cc1` (stereo not given): the IC50 is 0.24 µM in data set [1] and 2.2 µM in [2]. The solubility is 42 µg/mL (≈ 94.5 µM) in data set [3] and 30 µg/mL (≈ 67.5 µM) in [4].
`CS(=O)(=O)c1ccc(C2CC(c3ccncc3)=NN2C(=O)Nc2ccc(F)cc2)cc1` (stereo not given): the IC50 in data set [1] was 0.41 µM; in [2], greater than 10 µM.
With `CC1CC(c2ccccc2)=NN1C(=O)Nc1ccc(F)cc1` (stereo not given), the IC50 in data set [1] was 0.41 µM; in [2], 3.9 µM.
Consider `Cc1ccc(C2(CCN3CCOCC3)CC(c3ccccc3)=NN2C(=O)Nc2ccc(F)cc2)cc1` (stereo not given), for which the IC50 in data set [1] came out at 0.43 µM; in data set [2], 5.9 µM. Moreover, the values for the solubility in data set [3] and in data set [4] were 371 µg/mL (≈ 762 µM) and 1 µg/mL (≈ 2.06 µM), respectively.
In the case of `CCc1ccc(NC(=O)N2N=C(c3ccc(Br)cc3)CC2c2ccc(F)cc2)cc1` (stereo not given), the IC50 in data set [1] was 0.613 µM; in data set [2], greater than 10 µM.
For `COc1ccc([C@]2(CCO)CC(c3cccnc3)=NN2C(=O)Nc2ccc(Br)cc2)cc1` the same measures were 0.033 µM and 4.8 µM.

Source of the values: ChEMBL document CHEMBL3853331, “Preparation, Antiepileptic Activity, and Cardiovascular Safety of Dihydropyrazoles as Brain-Penetrant T-Type Calcium Channel Blockers” (J Med Chem, 2016).
